These results are taken from ChEMBL document CHEMBL3120079, “NF-κB inhibitors from Eurycoma longifolia” (J Nat Prod, 2014).

For one series, the system named is HEK293. In words: Growth inhibition of TNF-alpha stimulated human HEK-293/NF-kB-luc cells assessed as cell viability at 30 uM incubated for 30 mins prior to TNF-alpha challenge for 4 hrs by CellTracker Green CMFDA staining. Type of series: cell-based. Particulars: hek293, 4 h. The method, boiled down: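 Cells loaded 1 h with 2 μM CellTracker Green CMFDA in serum-free medium, reseeded at 4 × 10^4 cells/well overnight in phenol red-free, FBS-free DMEM. Pretreated with test compound or vehicle (0.1% DMSO) for 30 min, then TNF-α 2 ng/mL for 4 h. After lysis, CMFDA fluorescence was compared with vehicle-treated cells.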

The species named for series [1] is Homo sapiens. Briefly: (§1) Inhibition of NF-kappaB activity in TNF-alpha stimulated human HEK-293/NF-kB-luc cells incubated for 30 mins prior to TNF-alpha challenge for 4 hrs by luciferase reporter gene assay. The method, boiled down: (§2)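 HEK293/NF-κB-luc cells were prestained with 2 μM CMFDA for 1 h, reseeded at 4 × 10^4 cells/well overnight in phenol red-free, serum-free DMEM, pretreated 30 min with compound or 0.1% DMSO vehicle, then stimulated with TNF-α 2 ng/mL for 4 h. Lysates were read for firefly luciferase, normalized to CMFDA fluorescence for cell number. Screen at 30 μM; IC50 determined for selected compounds.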
(In a reporter assay the amount or activity of a reporter protein is the signal.)

For series [2], the species on record is Homo sapiens. In words: Inhibition of NF-kappaB activity in TNF-alpha stimulated human HEK-293/NF-kB-luc cells at 30 uM incubated for 30 mins prior to TNF-alpha challenge for 4 hrs by luciferase reporter gene assay. Summed up: as §2
Series [3] is described as follows: as §1. Summed up: as §2
Series [4] is described as follows: Toxicity against brine shrimp. Type of series: organism-based. Particulars: artemia, in vivo; read-out: LD50 (the source's name).
Series [5] can be described thus: Acute toxicity in po dosed mouse. Type of series: organism-based. The note with it: in vivo.
Where [6] appears, read: Homo sapiens, HEK293, read-out: IC50.

The inhibition is the change of the read-out against control, counted positive when it falls. One may read the IC50 as the concentration that inhibits the measured activity by half. The term LD50 denotes the dose expected to kill half of the subjects tested. Lower therefore signals greater toxicity.

Molecules are shown by their SMILES. In brackets after ≈: the same amount, converted by molar mass. Activity calls are given as the source filed them.

With `CC(=O)O[C@@H](CC[C@@H](OC(C)=O)[C@]1(C)CC[C@H]([C@@](C)(O)CCC=C(C)C)O1)[C@@]1(C)CC[C@H]([C@@](C)(O)CCC=C(C)C)O1`, the Activity result in the series with HEK293 is listed as “Non-toxic”. The inhibition entry in the series listed under Homo sapiens [1] was “inactive”.
For the compound `COc1c(O)c2nccc3c4ccccc4n(c1=O)c23` [PICRASIDINE Q], the Activity entry with HEK293 is listed as “Non-toxic”. The inhibition result in the series listed under Homo sapiens [2] is “inactive”.
For `COc1cc2ccc(=O)oc2cc1O` [SCOPOLETIN], the Activity entry in the series with HEK293 was “Non-toxic”. The inhibition result in the series listed under Homo sapiens [1] is “inactive”.
For `CC1=CC(=O)[C@@]2(C)C1=CC(=O)[C@]1(C)[C@@H]2[C@@H](O)[C@@H]2OC(=O)[C@H]1[C@H]2C` [LAURYCOLACTONE B], the Activity entry with HEK293 was “Non-toxic”. In addition, in series [3], the IC50 result is on record as “Not Active”.
In the case of `CC1=CC(=O)[C@@H](O)[C@]2(C)[C@H]3[C@@H](O)[C@H](O)[C@H](C)[C@]4(O)[C@@H](O)C(=O)O[C@H](C[C@@H]12)[C@]34C`, the LC50 in series [4] was 324 µg/mL (≈ 816 µM). Also, the Activity result in the series with HEK293 is given as “Non-toxic”. Besides, the IC50 in series [3] (setting [6]) came out at 1 µM. In the series listed under Homo sapiens [2], this compound displayed an inhibition of more than 50%.
As for `COc1ccc2c3ccnc4ccc(=O)n(c2c1)c43`, the Activity result in the series on HEK293 is on record as “Non-toxic”. Also, the IC50 in series [3] (setting [6]) amounted to 7.4 µM. In the series listed under Homo sapiens [2], this compound registered an inhibition of more than 50%.
`O=C(O)c1ccc(O)c(-c2cc(C(=O)O)ccc2O)c1`: in the series filed under Homo sapiens [1], the inhibition result is “inactive”.
Take `C=C1[C@@H](O)[C@@]2(O)OC[C@]34[C@H]2[C@@]2(C)[C@H](O)C(=O)C=C(C)[C@@H]2C[C@H]3OC(=O)[C@H](O)[C@@]14O` [EURYCOMANONE]: the LC50 in series [4] came to 3.5 µg/mL (≈ 8.57 µM). The LD50 in series [5] came out at 50 mg/kg. The Activity entry in the series on HEK293 is “Non-toxic”. Besides, the IC50 in series [3] (setting [6]) stood at 2.4 µM. The inhibition in the series filed under Homo sapiens [2] was more than 50%.
With `COc1cc(C(=O)O)ccc1O`, the inhibition entry in the series filed under Homo sapiens [1] was “inactive”.
For `CC1=CC(=O)[C@@H](O)[C@]2(C)[C@H]3[C@@H](O)[C@@H]4OC(=O)[C@@H]([C@H]4C)[C@]3(C)[C@H](O)C[C@@H]12`, the Activity result in the series with HEK293 is given as “Non-toxic”. Besides, the IC50 in series [3] (setting [6]) stood at 1.5 µM. Besides, the inhibition in the series filed under Homo sapiens [2] was more than 50%.
The like results for `CC1=C[C@H](O)[C@@H](O)[C@@]2(C)[C@H]1CC(=O)[C@@]1(C)[C@H]3C(=O)O[C@H]([C@@H]3C)[C@H](O)[C@@H]12` [EURYCOLACTONE E] were, in that order, “Non-toxic”, 3.8 µM and more than 50%.
The like results for `CC1=CC(=O)[C@@H](O)[C@@]2(C)C1=CC(=O)[C@]1(C)[C@@H]2[C@@H](O)[C@@H]2OC(=O)[C@H]1[C@H]2C` were, in that order, “Non-toxic”, 6.2 µM and more than 50%.
The matching figures for `CC1=CC(=O)[C@@H](O)[C@@]2(C)[C@H]1CC(=O)[C@@]1(C)[C@H]3C(=O)O[C@H]([C@@H]3C)[C@H](O)[C@@H]12` [EURYCOMALACTONE]: “Non-toxic”, 0.5 µM and more than 50%.
Turning to `COc1ccc(-c2oc3c(OC)c(OC)c(OC)c(OC)c3c(=O)c2OC)cc1OC` [3,5,6,7,8,3',4'-HEPTAMETHOXYFLAVONE], the Activity result in the series with HEK293 is on record as “Non-toxic”. Further, the IC50 in series [3] (setting [6]) is 23.3 µM. In the series filed under Homo sapiens [2], this compound yielded an inhibition of more than 50%.
Consider `O=c1ccc2nccc3c4ccc(O[C@@H]5O[C@H](CO)[C@@H](O)[C@H](O)[C@H]5O)cc4n1c23`, for which the Activity entry with HEK293 is recorded as “Non-toxic”. For the same compound, in the series listed under Homo sapiens [2], the inhibition entry is “inactive”.
In the case of `C[C@@H]1CC[C@]2(C(=O)O[C@@H]3O[C@H](CO)[C@@H](O)[C@H](O)[C@H]3O)CC[C@]3(C)C(=CC[C@@H]4[C@@]5(C)CC[C@H](O)[C@@](C)(CO)[C@@H]5CC[C@]43C)[C@@H]2[C@]1(C)O` [PEDUNCULOSIDE], the Activity result with HEK293 is reported as “Non-toxic”. Besides, in the series listed under Homo sapiens [1], the inhibition entry was “inactive”.
Regarding `C[C@H]1[C@H]2OC(=O)[C@@H]1[C@]1(C)C(=O)C=C3[C@H](C)CC(=O)[C@@H](O)[C@]3(C)[C@H]1[C@H]2O`, the Activity entry in the series with HEK293 is recorded as “Non-toxic”. For the same compound, the IC50 in series [3] (setting [6]) was determined as 18.4 µM. Moreover, the inhibition in the series filed under Homo sapiens [2] was more than 50%.
As for `COc1cc2ccc(=O)oc2c(O)c1OC`, the Activity entry in the series on HEK293 was “Non-toxic”. In addition, the inhibition result in the series filed under Homo sapiens [1] is “inactive”.
On to `COC(=O)c1nccc2c1[nH]c1ccccc12`, for which the Activity entry in the series on HEK293 is given as “Non-toxic”. Besides, in series [3] (setting [6]), the IC50 was 29.3 µM. Moreover, the inhibition in the series listed under Homo sapiens [2] was more than 50%.
The like results for `O=c1ccc2nccc3c4ccc(O)cc4n1c23` were, in that order, “Non-toxic”, 3.8 µM and more than 50%.
Regarding `C=C1C(=O)O[C@@H]2C3O[C@]3(C)CC/C=C(\C)CC[C@@H]12` (stereo partly drawn), the Activity entry in the series with HEK293 is “Non-toxic”. Further, the IC50 in series [3] (setting [6]) amounted to 1.5 µM.
On to `COc1cc(C=O)ccc1O`, for which the inhibition entry in the series filed under Homo sapiens [1] is “inactive”.
Consider `COc1cc2c3ccnc4ccc(=O)n(c2cc1OC)c43.Cl`, for which, in the series on HEK293, the Activity result is on record as “Non-toxic”. For the same compound, in series [3] (setting [6]), the IC50 came to 19.5 µM. In addition, the inhibition in the series listed under Homo sapiens [2] is more than 50%.
Consider `COc1cc(C)c2c(=O)cc(C[C@H](C)O)oc2c1[C@@H]1O[C@H](CO)[C@@H](O)[C@H](O)[C@H]1OC(=O)/C=C/c1ccc(O)cc1`, for which the inhibition entry in the series filed under Homo sapiens [1] is “inactive”.
For the compound `CC1=CC(=O)[C@@H](O)[C@]2(C)[C@H]3C(=O)[C@H](O)[C@H](C)[C@@H]4CC(=O)O[C@H](C[C@@H]12)[C@]34C`, the Activity result in the series on HEK293 was “Non-toxic”. In addition, the IC50 in series [3] (setting [6]) is 1.9 µM. The compound further yielded an inhibition in the series filed under Homo sapiens [2] of more than 50%.
For `COc1cc(C(=O)O)cc(OC)c1O`, in the series filed under Homo sapiens [1], the inhibition entry is “inactive”.
`CC1=CC(=O)[C@@H](O)[C@]2(C)[C@H]3[C@@]4(O)OC[C@@]35[C@@H](C[C@@H]12)OC(=O)[C@H](O)[C@@]5(O)[C@@H](C)[C@H]4O`: in series [4], the LC50 was determined as 10.3 µg/mL (≈ 25.1 µM). Further, the Activity entry in the series with HEK293 was “Non-toxic”. Besides, the IC50 in series [3] (setting [6]) was 0.7 µM. Moreover, the inhibition in the series filed under Homo sapiens [2] is more than 50%.
In the case of `CC1=CC(=O)[C@]2(C)[C@H]3[C@@H](O)[C@@H]4OC(=O)[C@@H]([C@H]4C)[C@]3(C)C(=O)C[C@@H]12` [LAURYCOLACTONE A], in the series with HEK293, the Activity result is on record as “Non-toxic”. Moreover, the IC50 result in series [3] is “Not Active”.
In the case of `CC1=CC(=O)[C@@H](O)[C@@]2(C)[C@H]1[C@@H](O)[C@H]1OC(=O)C3[C@@H](C)[C@H](O)[C@H](O)[C@H]2[C@]31C` (stereo partly drawn) [LONGILACTONE], the LC50 in series [4] turned out to be 145 µg/mL (≈ 395 µM). Besides, in the series on HEK293, the Activity result is reported as “Non-toxic”. Further, in series [3] (setting [6]), the IC50 was 4.7 µM. In the series listed under Homo sapiens [2], this compound came in with an inhibition of more than 50%.
